Reference: ChEMBL document CHEMBL3286116, “Synthesis, biological evaluation and structure-activity correlation study of a series of imidazol-based compounds as Candida albicans inhibitors” (Eur J Med Chem, 2014)
In brackets after ≈: the same amount, converted by molar mass.

Experiments:
Type in all cases: functional
Candida albicans [1] = experiment: Antifungal activity against Candida albicans ATCC 3153 after 48 hrs by CLSI broth microdilution method; details: ATCC 3153, 48 h
How it was run: (§1)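 Yeast CLSI broth microdilution (M27-A3). Compounds dissolved in DMSO at 100× the top test concentration, then diluted as serial two-fold dilutions in RPMI 1640 to final 0.125–64. Inoculum was 1.0–1.5 × 10^3 cells mL−1, incubated at 35 °C and read for growth at 48 h. MIC is the lowest concentration giving ≥50% growth inhibition versus growth control. Reported as the median of five replicates and as the geometric mean.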

Candida parapsilosis [2] = experiment: Antifungal activity against Candida parapsilosis DSM 11224 after 48 hrs by CLSI broth microdilution method; details: Lodderomyces parapsilosis, DSM 11224, 48 h; how it was run: as §1
Candida albicans [3] = experiment: Antifungal activity against Candida albicans PMC 1042R after 48 hrs by CLSI broth microdilution method; how it was run: as §1
Nannizzia gypsea [4] = experiment: Antifungal activity against Microsporum gypseum DSM 3824 after 72 hrs by CLSI broth microdilution method; details: DSM 3824, 72 h
How it was run: (§2)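 Dermatophytes tested by CLSI broth microdilution for filamentous fungi (M38-A2). Serial two-fold dilutions of DMSO-dissolved compound in RPMI 1640, final 0.125–64. Inoculum was 0.4–5 × 10^4 CFU mL−1, incubated at 35 °C and read at 72 h. MIC80 is the lowest concentration giving ≥80% growth inhibition versus growth control. Median of five replicates, plus geometric mean.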

Nakaseomyces glabratus [5] = experiment: Ratio of fluconazole MIC to compound MIC for Candida glabrata PMC 0852R after 48 hrs by CLSI broth microdilution method
[6] = test system: Trichophyton mentagrophytes; experiment: Antifungal activity against Trichophyton mentagrophytes PMC 6531 after 72 hrs by CLSI broth microdilution method; details: PMC 6531, 72 h; how it was run: as §2
Nakaseomyces glabratus [7] = experiment: Antifungal activity against Candida glabrata PMC 0850R after 48 hrs by CLSI broth microdilution method; how it was run: as §1
Candida albicans [8] = experiment: Antifungal activity against Candida albicans ATCC 20891 after 48 hrs by CLSI broth microdilution method; details: ATCC 20891, 48 h; how it was run: as §1
Cryptococcus neoformans [9] = experiment: Antifungal activity against Cryptococcus neoformans PMC 2103 after 72 hrs by CLSI broth microdilution method; details: PMC 2103, 72 h
How it was run: (§3)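 Cryptococcus neoformans tested by CLSI broth microdilution in RPMI 1640, with serial two-fold dilutions from DMSO stocks at 100× the top concentration, final 0.125–64. Inoculum was 1.0–1.5 × 10^3 cells mL−1 at 35 °C, with growth read at 72 h. MIC is the lowest concentration with ≥50% growth inhibition versus control. Median of five replicates, plus geometric mean.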

[10] = test system: Trichophyton mentagrophytes; experiment: Antifungal activity against Trichophyton mentagrophytes PMC 6552 after 72 hrs by CLSI broth microdilution method; details: PMC 6552, 72 h; how it was run: as §2
Cryptococcus neoformans [11] = experiment: Antifungal activity against Cryptococcus neoformans PMC 2111 after 72 hrs by CLSI broth microdilution method; details: PMC 2111, 72 h; how it was run: as §3
Cryptococcus neoformans [12] = experiment: Antifungal activity against Cryptococcus neoformans PMC 2107 after 72 hrs by CLSI broth microdilution method; details: PMC 2107, 72 h; how it was run: as §3
Candida albicans [13] = experiment: Antifungal activity against Candida albicans PMC 1041R after 48 hrs by CLSI broth microdilution method; how it was run: as §1
Candida albicans [14] = experiment: Ratio of fluconazole MIC to compound MIC for Candida albicans PMC 1040R after 48 hrs by CLSI broth microdilution method
Cryptococcus neoformans [15] = experiment: Antifungal activity against Cryptococcus neoformans PMC 2115 after 72 hrs by CLSI broth microdilution method; details: PMC 2115, 72 h; how it was run: as §3
Candida albicans [16] = experiment: Antifungal activity against Candida albicans ATCC 10261 after 48 hrs by CLSI broth microdilution method; details: ATCC 10261, 48 h; how it was run: as §1
Candida tropicalis [17] = experiment: Antifungal activity against Candida tropicalis PMC 0910 after 48 hrs by CLSI broth microdilution method; details: PMC 0910, 48 h; how it was run: as §1
Candida albicans [18] = experiment: Antifungal activity against Candida albicans PMC 1040R after 48 hrs by CLSI broth microdilution method; how it was run: as §1
Candida albicans [19] = experiment: Antifungal activity against Candida albicans ATCC 90028 after 48 hrs by CLSI broth microdilution method; details: ATCC 90028, 48 h; how it was run: as §1
[20] = test system: Trichophyton mentagrophytes; experiment: Antifungal activity against Trichophyton mentagrophytes DSM 4870 after 72 hrs by CLSI broth microdilution method; details: DSM 4870, 72 h; how it was run: as §2
Cryptococcus neoformans [21] = experiment: Antifungal activity against Cryptococcus neoformans PMC 2136 after 72 hrs by CLSI broth microdilution method; details: PMC 2136, 72 h; how it was run: as §3
Cryptococcus neoformans [22] = experiment: Antifungal activity against Cryptococcus neoformans PMC 2102 after 72 hrs by CLSI broth microdilution method; details: PMC 2102, 72 h; how it was run: as §3
Pichia kudriavzevii [23] = experiment: Antifungal activity against Candida krusei PMC 0613 after 48 hrs by CLSI broth microdilution method; details: PMC 0613, 48 h; how it was run: as §1
Cryptococcus neoformans [24] = experiment: Antifungal activity against Cryptococcus neoformans PMC 2123 after 72 hrs by CLSI broth microdilution method; details: PMC 2123, 72 h; how it was run: as §3
[25] = test system: Trichophyton mentagrophytes; experiment: Antifungal activity against Trichophyton mentagrophytes PMC 6515 after 72 hrs by CLSI broth microdilution method; details: PMC 6515, 72 h; how it was run: as §2
Nakaseomyces glabratus [26] = experiment: Antifungal activity against Candida glabrata PMC 0853R after 48 hrs by CLSI broth microdilution method; how it was run: as §1
Nakaseomyces glabratus [27] = experiment: Ratio of fluconazole MIC to compound MIC for Candida glabrata PMC 0853R after 48 hrs by CLSI broth microdilution method
Nakaseomyces glabratus [28] = experiment: Antifungal activity against Candida glabrata PMC 0851R after 48 hrs by CLSI broth microdilution method; how it was run: as §1
Candida albicans [29] = experiment: Ratio of fluconazole MIC to compound MIC for Candida albicans PMC 1042R after 48 hrs by CLSI broth microdilution method
[30] = test system: Trichophyton mentagrophytes; experiment: Antifungal activity against Trichophyton mentagrophytes PMC 6509 after 72 hrs by CLSI broth microdilution method; details: PMC 6509, 72 h; how it was run: as §2
Nakaseomyces glabratus [31] = experiment: Antifungal activity against Candida glabrata PMC 0807 after 48 hrs by CLSI broth microdilution method; details: PMC 0807, 48 h; how it was run: as §1
Nakaseomyces glabratus [32] = experiment: Ratio of fluconazole MIC to compound MIC for Candida glabrata PMC 0851R after 48 hrs by CLSI broth microdilution method
Nakaseomyces glabratus [33] = experiment: Antifungal activity against Candida glabrata PMC 0805 after 48 hrs by CLSI broth microdilution method; details: PMC 0805, 48 h; how it was run: as §1
Candida albicans [34] = experiment: Antifungal activity against Candida albicans ATCC 24433 after 48 hrs by CLSI broth microdilution method; details: ATCC 24433, 48 h; how it was run: as §1
[35] = test system: Trichophyton mentagrophytes; experiment: Antifungal activity against Trichophyton mentagrophytes PMC 6503 after 72 hrs by CLSI broth microdilution method; details: PMC 6503, 72 h; how it was run: as §2
Nakaseomyces glabratus [36] = experiment: Antifungal activity against Candida glabrata PMC 0852R after 48 hrs by CLSI broth microdilution method; how it was run: as §1
Candida albicans [37] = experiment: Antifungal activity against Candida albicans ATCC 10231 after 48 hrs by CLSI broth microdilution method; details: ATCC 10231, 48 h; how it was run: as §1
Pichia kudriavzevii [38] = experiment: Antifungal activity against Candida krusei DSM 6128 after 48 hrs by CLSI broth microdilution method; details: DSM 6128, 48 h; how it was run: as §1
Candida parapsilosis [39] = experiment: Antifungal activity against Candida parapsilosis ATCC 22019 after 48 hrs by CLSI broth microdilution method; details: Lodderomyces parapsilosis, ATCC 22019, 48 h; how it was run: as §1
Nakaseomyces glabratus [40] = experiment: Ratio of fluconazole MIC to compound MIC for Candida glabrata PMC 0850R after 48 hrs by CLSI broth microdilution method
Cryptococcus neoformans [41] = experiment: Antifungal activity against Cryptococcus neoformans DSM 11959 after 72 hrs by CLSI broth microdilution method; details: DSM 11959, 72 h; how it was run: as §3
Candida albicans [42] = experiment: Antifungal activity against Candida albicans ATCC 76615 after 48 hrs by CLSI broth microdilution method; details: ATCC 76615, 48 h; how it was run: as §1
Nannizzia gypsea [43] = experiment: Antifungal activity against Microsporum gypseum PMC 7303 after 72 hrs by CLSI broth microdilution method; details: PMC 7303, 72 h; how it was run: as §2
Nannizzia gypsea [44] = experiment: Antifungal activity against Microsporum gypseum PMC 7331 after 72 hrs by CLSI broth microdilution method; details: PMC 7331, 72 h; how it was run: as §2
Candida albicans [45] = experiment: Ratio of fluconazole MIC to compound MIC for Candida albicans PMC 1041R after 48 hrs by CLSI broth microdilution method
Candida albicans [46] = experiment: Antifungal activity against Candida albicans PMC 1011 after 48 hrs by CLSI broth microdilution method; details: PMC 1011, 48 h; how it was run: as §1
Candida tropicalis [47] = experiment: Antifungal activity against Candida tropicalis DSM 11953 after 48 hrs by CLSI broth microdilution method; details: DSM 11953, 48 h; how it was run: as §1

MIC50 (Candida albicans [1]): 0.5 µg/mL (≈ 0.962 µM)
MIC50 (Candida parapsilosis [2]): 0.0625 µg/mL (≈ 0.12 µM)
MIC50 (Candida albicans [3]): 1 µg/mL (≈ 1.92 µM)
MIC80 (Nannizzia gypsea [4]): 2 µg/mL (≈ 3.85 µM)
MIC80 [6]: 4 µg/mL (≈ 7.69 µM)
MIC50 (Nakaseomyces glabratus [7]): 0.25 µg/mL (≈ 0.481 µM)
MIC50 (Candida albicans [8]): 0.0625 µg/mL (≈ 0.12 µM)
MIC50 (Cryptococcus neoformans [9]): 0.06 µg/mL (≈ 0.115 µM)
MIC80 [10]: 2 µg/mL (≈ 3.85 µM)
MIC50 (Cryptococcus neoformans [11]): 0.5 µg/mL (≈ 0.962 µM)
MIC50 (Cryptococcus neoformans [12]): 0.25 µg/mL (≈ 0.481 µM)
MIC50 (Candida albicans [13]): 0.5 µg/mL (≈ 0.962 µM)
MIC50 (Cryptococcus neoformans [15]): 0.25 µg/mL (≈ 0.481 µM)
MIC50 (Candida albicans [16]): 0.125 µg/mL (≈ 0.24 µM)
MIC50 (Candida tropicalis [17]): 2 µg/mL (≈ 3.85 µM)
MIC50 (Candida albicans [18]): 64 µg/mL (≈ 123 µM)
MIC50 (Candida albicans [19]): 0.125 µg/mL (≈ 0.24 µM)
MIC80 [20]: 4 µg/mL (≈ 7.69 µM)
MIC50 (Cryptococcus neoformans [21]): 0.0625 µg/mL (≈ 0.12 µM)
MIC50 (Cryptococcus neoformans [22]): 0.25 µg/mL (≈ 0.481 µM)
MIC50 (Pichia kudriavzevii [23]): 0.0625 µg/mL (≈ 0.12 µM)
MIC50 (Cryptococcus neoformans [24]): 0.25 µg/mL (≈ 0.481 µM)
MIC80 [25]: 4 µg/mL (≈ 7.69 µM)
MIC50 (Nakaseomyces glabratus [26]): 2 µg/mL (≈ 3.85 µM)
MIC50 (Nakaseomyces glabratus [28]): 64 µg/mL (≈ 123 µM)
MIC80 [30]: 4 µg/mL (≈ 7.69 µM)
MIC50 (Nakaseomyces glabratus [31]): 0.25 µg/mL (≈ 0.481 µM)
MIC50 (Nakaseomyces glabratus [33]): 0.0625 µg/mL (≈ 0.12 µM)
MIC50 (Candida albicans [34]): 0.5 µg/mL (≈ 0.962 µM)
MIC80 [35]: 4 µg/mL (≈ 7.69 µM)
MIC50 (Nakaseomyces glabratus [36]): 2 µg/mL (≈ 3.85 µM)
MIC50 (Candida albicans [37]): 0.25 µg/mL (≈ 0.481 µM)
MIC50 (Pichia kudriavzevii [38]): 0.5 µg/mL (≈ 0.962 µM)
MIC50 (Candida parapsilosis [39]): 0.125 µg/mL (≈ 0.24 µM)
MIC50 (Cryptococcus neoformans [41]): 0.125 µg/mL (≈ 0.24 µM)
MIC50 (Candida albicans [42]): 0.5 µg/mL (≈ 0.962 µM)
MIC80 (Nannizzia gypsea [43]): 2 µg/mL (≈ 3.85 µM)
MIC80 (Nannizzia gypsea [44]): 4 µg/mL (≈ 7.69 µM)
MIC50 (Candida albicans [46]): 0.0625 µg/mL (≈ 0.12 µM)
MIC50 (Candida tropicalis [47]): 0.25 µg/mL (≈ 0.481 µM)
SMILES: O=C(Nc1ccc(N2CCN(c3ccc(Cl)cc3)CC2)cc1)O[C@@H](Cn1ccnc1)c1ccc(F)cc1
Ratio (Nakaseomyces glabratus [5]): 15
Ratio (Candida albicans [14]): 15
Ratio (Nakaseomyces glabratus [27]): 15
Ratio (Candida albicans [29]): 15
Ratio (Nakaseomyces glabratus [32]): 15
Ratio (Nakaseomyces glabratus [40]): 15
Ratio (Candida albicans [45]): 15
